The labels stand for the following.
B1: Osa-1-4 twister ribozyme (parent)
chain: CCGCCUAACACUGCCAAUGCCGGUCCCAAGCCCGGAUAAAAGUGGAGGGGGCGG

Variants of B1 are the subject of the series. Briefly: self-cleavage, relative activity (ratio to wild type); higher = more cleavage; co-transcriptional. An outline of the steps:
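Values are relative activity: the fraction cleaved, normalised to wild type. A doped DNA template for a 54-nucleotide twister ribozyme from Oryza sativa had 97 % wild-type base and 1 % of each other base at the 48 positions downstream of the cleavage site. The RNA was transcribed in vitro for 2 h at 37 °C so that it could cleave itself co-transcriptionally, then sequenced deeply, with cleavage status scored from the presence or absence of upstream sequence in reads.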
Take CCGCCUAACACUGCCAGUGCCUGUCCCAAGCCCGGAUAAAAGUGGAGGGGGCGG [A17G G22U]: the self-cleavage came to 0.79.

As for CCGCCUAACACUGCCAUUGCCGGUCCCAAGCCCGGAUGAAAGUGGAGGGGGCGG [A17U A38G], the self-cleavage worked out at 1.02.

As for CCGCCUAACACUGCCAUUGCCGGUCCCAAGCCCGGAUUAAAGUGGAGGGGGCGG [A17U A38U], the self-cleavage came to 1.02. Next, CCGCCUAACACUGCCAUUGCCGGUCCCAAGCCCGGAUCAAAGUGGAGGGGGCGG [A17U A38C]: 0.98; CCGCCUAACACUGCCAGUGCCGGUCCCAACCCCGGAUAAAAGUGGAGGGGGCGG [A17G G30C]: 0.06; CCGCCUAACACUGCCAGUGCCGGUCCCAAACCCGGAUAAAAGUGGAGGGGGCGG [A17G G30A]: 0.05.

In the case of CCGCCUAACACUGCCAGUGCCGGUCCCAAUCCCGGAUAAAAGUGGAGGGGGCGG [A17G G30U], the self-cleavage amounted to 0.05. Next, CCGCCUAACACUGACAUUGCCGGUCCCAAGCCCGGAUAAAAGUGGAGGGGGCGG [A17U C14A]: 0.18. Take CCGCCUAACACUGGCAUUGCCGGUCCCAAGCCCGGAUAAAAGUGGAGGGGGCGG [A17U C14G]: the self-cleavage was found to be 0.25.

Consider CCGCCUAACACUGCCAGUGCCGGUCCCAAGCCCGGAUAAAAGUGGAUGGGGCGG [A17G G47U], for which the self-cleavage was 0.43. For CCGCCUAACACUGCCAGUGCCGGUCCCAAGCCCGGAUAAAAGUGGAAGGGGCGG [A17G G47A] the value was 0.46; for CCGCCUAACACUGCCAGUGCCGGUCCCAAGCCCGGAUAAAAGUGGACGGGGCGG [A17G G47C], 0.17; for CCGCCUAACACUGCCAUUGCCGGUCCCGAGCCCGGAUAAAAGUGGAGGGGGCGG [A17U A28G], 0.37.

On to CCGCCUAACACUGCCAUUGCCGGUCCCCAGCCCGGAUAAAAGUGGAGGGGGCGG [A17U A28C], for which the self-cleavage was 0.94. For CCGCCUAACACUGCCAUUGCCGGUCCCUAGCCCGGAUAAAAGUGGAGGGGGCGG [A17U A28U] the value was 0.97.

For CCGCCUAACACUGCCAUUGCCGGUCCCAAGCCCGGAUAAAAGUGGCGGGGGCGG [A17U A46C], the self-cleavage worked out at 0.04. On to CCGCCUAACACUGCCAUUGCCGGUCCCAAGCCCGGAUAAAAGUGGUGGGGGCGG [A17U A46U], for which the self-cleavage was determined as 0.1.

For the variant CCGCCUAACACUGCCAUUGCCGGUCCCAAGCCCGGAUAAAAGUGGGGGGGGCGG [A17U A46G], the self-cleavage came to 0.09.

On to CCGCCUAUCACUGCCAUUGCCGGUCCCAAGCCCGGAUAAAAGUGGAGGGGGCGG [A17U A8U], for which the self-cleavage amounted to 0.42. In the case of CCGCCUAGCACUGCCAUUGCCGGUCCCAAGCCCGGAUAAAAGUGGAGGGGGCGG [A17U A8G], the self-cleavage came to 0.62. Next, CCGCCUACCACUGCCAUUGCCGGUCCCAAGCCCGGAUAAAAGUGGAGGGGGCGG [A17U A8C]: 0.11; CCGCCUAACACUGCCAUUGCCGGUCCCAAGCCCGGAUAAUAGUGGAGGGGGCGG [A17U A40U]: 0.63; CCGCCUAACACUGCCAUUGCCGGUCCCAAGCCCGGAUAAGAGUGGAGGGGGCGG [A17U A40G]: 0.93. For CCGCCUAACACUGCCAUUGCCGGUCCCAAGCCCGGAUAACAGUGGAGGGGGCGG [A17U A40C] the value was 0.09; for CCGCCUAACACUGCCAGUGCCGAUCCCAAGCCCGGAUAAAAGUGGAGGGGGCGG [A17G G23A], 0.43; for CCGCCUAACACUGCCAGUGCCGCUCCCAAGCCCGGAUAAAAGUGGAGGGGGCGG [A17G G23C], 0.08. As for CCGCCUAACACUGCCAGUGCCGUUCCCAAGCCCGGAUAAAAGUGGAGGGGGCGG [A17G G23U], the self-cleavage was 0.08. Take CCGCCUGACACUGCCAUUGCCGGUCCCAAGCCCGGAUAAAAGUGGAGGGGGCGG [A17U A7G]: the self-cleavage was 0.43. For CCGCCUUACACUGCCAUUGCCGGUCCCAAGCCCGGAUAAAAGUGGAGGGGGCGG [A17U A7U] the value was 0.09. For CCGCCUCACACUGCCAUUGCCGGUCCCAAGCCCGGAUAAAAGUGGAGGGGGCGG [A17U A7C] the value was 0.05. For CCGCCUAACACUGCCAGUGCCGGUCCCAAGCCCGGAUAAAAGUGGAGGAGGCGG [A17G G49A] the value was 0.26; for CCGCCUAACACUGCCAGUGCCGGUCCCAAGCCCGGAUAAAAGUGGAGGUGGCGG [A17G G49U], 0.25. Take CCGCCUAACACUGCCAGUGCCGGUCCCAAGCCCGGAUAAAAGUGGAGGCGGCGG [A17G G49C]: the self-cleavage was 0.08. For CCGCCUAACACUGCCAGUGCCGGUCCCAAGCCCGGAUAAAAGUUGAGGGGGCGG [A17G G44U] the value was 0.74; for CCGCCUAACACUGCCAGUGCCGGUCCCAAGCCCGGAUAAAAGUAGAGGGGGCGG [A17G G44A], 0.88; for CCGCCUAACACUGCCAGUGCCGGUCCCAAGCCCGGAUAAAAGUCGAGGGGGCGG [A17G G44C], 0.88. For CCGCCUAACACUGCCAGUGCCGGACCCAAGCCCGGAUAAAAGUGGAGGGGGCGG [A17G U24A] the value was 0.43. Regarding CCGCCUAACACUGCCAGUGCCGGGCCCAAGCCCGGAUAAAAGUGGAGGGGGCGG [A17G U24G], the self-cleavage is 0.03.

As for CCGCCUAACACUGCCAGUGCCGGCCCCAAGCCCGGAUAAAAGUGGAGGGGGCGG [A17G U24C], the self-cleavage was 0.36. For CCGCCUAACACUGCCAGUGCCGGUCCCAAGCCCGAAUAAAAGUGGAGGGGGCGG [A17G G35A] the value was 0.79; for CCGCCUAACACUGCCAGUGCCGGUCCCAAGCCCGUAUAAAAGUGGAGGGGGCGG [A17G G35U], 0.77; for CCGCCUAACACUGCCAGUGCCGGUCCCAAGCCCGCAUAAAAGUGGAGGGGGCGG [A17G G35C], 0.66. Next, CCGCCUAACACUGCCAUUGCCGGUCCCAAGCCCGGAUAGAAGUGGAGGGGGCGG [A17U A39G]: 1.03; CCGCCUAACACUGCCAUUGCCGGUCCCAAGCCCGGAUAUAAGUGGAGGGGGCGG [A17U A39U]: 1.03. For CCGCCUAACACUGCCAUUGCCGGUCCCAAGCCCGGAUACAAGUGGAGGGGGCGG [A17U A39C] the value was 0.98. Turning to CCGCCUAACACUGCCAGUGCCGGUCCCAAGCCCGGAUAAAAGUGGAGGGGCCGG [A17G G51C], the self-cleavage came to 0.14.

For CCGCCUAACACUGCCAGUGCCGGUCCCAAGCCCGGAUAAAAGUGGAGGGGUCGG [A17G G51U], the self-cleavage amounted to 0.3. As to CCGCCUAACACUGCCAGUGCCGGUCCCAAGCCCGGAUAAAAGUGGAGGGGACGG [A17G G51A], the self-cleavage is 0.44.

The record behind these values is the RNAGym collection of RNA variant scans (doi:10.1002/anie.201605470).
